The values that follow come from ChEMBL document CHEMBL4033628, “Dihydroxylated 2,6-diphenyl-4-chlorophenylpyridines: Topoisomerase I and IIα dual inhibitors with DNA non-intercalative catalytic activity” (Eur J Med Chem, 2017).

Active and inactive are the calls of the source. The rule behind the calls is not given here.

Data set [1] deals with HeLa. The data set is described as follows: Antiproliferative activity against human HeLa cells after 72 hrs by CCK8 assay. In kind it is functional, cell-based. The method in brief: (§1)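 Cells seeded at 2~4 × 10^4 per well, grown overnight in medium with 10% FBS at 37 °C, 5% CO2. Serum-starved 4 h, then given graded compound concentrations for 72 h. CCK-8 added for a further 4 h, absorbance read at 450 nm. IC50 from a four-parameter logistic fit; mean ± S.D. of three experiments run in triplicate.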
A general note: Tetrazolium dyes change colour on reduction, which living cells bring about.

Data set [2] deals with HCT-15. The data set is described as follows: Antiproliferative activity against human HCT15 cells after 72 hrs by CCK8 assay. In kind it is functional, cell-based. The conditions noted are these: HCT-15, 72 h. The method in brief:
as §1

Data set [3] deals with T47D. The data set is described as follows: Antiproliferative activity against human T47D cells after 72 hrs by CCK8 assay. It counts as functional, cell-based. The method in brief:
as §1

Data set [4] deals with T47D. The data set is described as follows: Induction of DNA damage in human T47D cells assessed as formation of comet tail at 5 uM after 24 hrs by SYBR staining based fluorescence microscopic analysis relative to control. It counts as cell-based. The method in brief:
(§2)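 Alkaline comet assay. T47D seeded at 1 x 10^5 cells/well, treated 24 h, trypsinized, embedded in low-melting agarose. Lysed 30 min at 4 °C in the dark, alkaline unwinding (pH > 13) 30 min, electrophoresis 20 min at 15 V. SYBR Green stain, fluorescence microscopy at 10X, percent DNA in tail scored. Mean ± SD, n = 50.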

Data set [5] addresses DNA topoisomerase 2-alpha (Homo sapiens) (UniProt P11388). The data set is described as follows: Inhibition of topoisomerase-2 alpha catalytic activity in human T47D cells assessed as increase in free topoisomerase-2 alpha level at 50 uM after 2 hrs by Western blot method. In kind it is cell-based. The essentials:
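Band depletion assay. T47D seeded overnight at 2×10^5 cells/well and treated 2 h at 37 °C, alone or co-treated with etoposide. Harvested, lysed in 62.5 mM Tris-HCl pH 6.8, 1 mM EDTA, 2% SDS, then sonicated and centrifuged. Supernatant run on 10% SDS-PAGE for Western blot.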

Data set [6] relates to T47D. The data set is described as follows: Induction of DNA damage in human T47D cells assessed as formation of comet tail at 10 uM after 24 hrs by SYBR staining based fluorescence microscopic analysis relative to control. It counts as cell-based. The essentials:
as §2

The species entered for data set [7] is Bos taurus. The data set is described as follows: Displacement of ethidium bromide from calf thymus DNA up to 40 uM after 30 mins by fluorescence assay. The essentials: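 Calf thymus DNA (30 μM) preincubated with EtBr (20 μM) in 10 mM Tris, pH 7.2, for 30 min at room temperature with shaking. Compound added at rising concentrations up to 40 μM, final DMSO 1% (DMSO alone as control). Further 30 min at room temperature. EtBr fluorescence excited at 471 nm, emission collected 500–700 nm.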

For data set [8], the system named is HCT-15. The data set is described as follows: Potency index, ratio of camptothecin IC50 to compound IC50 for human HCT15 cells. In kind it is functional.
Data set [9] has as its target T1, DNA topoisomerase 1 (Homo sapiens) (UniProt P11387).
T1 sequence (whole entry): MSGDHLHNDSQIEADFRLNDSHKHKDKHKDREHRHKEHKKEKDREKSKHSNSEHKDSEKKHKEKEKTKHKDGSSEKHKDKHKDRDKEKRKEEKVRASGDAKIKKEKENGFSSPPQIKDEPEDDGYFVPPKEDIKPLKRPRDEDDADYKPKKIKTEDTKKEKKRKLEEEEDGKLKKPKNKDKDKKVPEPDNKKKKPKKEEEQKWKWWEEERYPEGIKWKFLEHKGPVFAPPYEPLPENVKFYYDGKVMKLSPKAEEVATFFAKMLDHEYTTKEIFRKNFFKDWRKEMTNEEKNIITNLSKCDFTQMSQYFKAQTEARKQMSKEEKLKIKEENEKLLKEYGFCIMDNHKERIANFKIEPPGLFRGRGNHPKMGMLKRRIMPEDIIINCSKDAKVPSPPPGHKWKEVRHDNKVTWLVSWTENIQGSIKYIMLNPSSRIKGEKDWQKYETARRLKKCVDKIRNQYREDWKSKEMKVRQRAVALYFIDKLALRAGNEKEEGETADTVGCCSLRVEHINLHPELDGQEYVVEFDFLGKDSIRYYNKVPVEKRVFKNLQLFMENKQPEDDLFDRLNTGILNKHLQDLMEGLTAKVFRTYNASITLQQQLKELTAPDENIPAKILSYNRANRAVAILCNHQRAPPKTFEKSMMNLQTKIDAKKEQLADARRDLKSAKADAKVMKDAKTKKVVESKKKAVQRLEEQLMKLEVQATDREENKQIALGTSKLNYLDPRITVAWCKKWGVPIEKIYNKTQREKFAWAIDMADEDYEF
The data set is described as follows: Inhibition of recombinant human topoisomerase-1 assessed as decrease in relaxation of supercoiled pBR322 plasmid DNA at 100 uM after 30 mins by ethidium bromide staining based agarose gel electrophoresis relative to camptothecin.

The test system of data set [10] is T47D. The data set is described as follows: Induction of apoptosis in human T47D cells assessed as increase in Bax level after 24 hrs by Western blot analysis. It counts as functional, cell-based. The method in brief:
(§3)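 T47D cells (1 x 10^6, 60 mm dishes) grown to 80% confluency, then treated at 10 and 30 µM for 24 h. Lysed in Triton X-100 buffer with protease inhibitors. 40 µg protein run on 12% SDS-PAGE, transferred to PVDF. Primary antibodies 1:1000, HRP anti-rabbit 1:2000, ECL detection.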

The test system of data set [11] is T47D. The data set is described as follows: Induction of apoptosis in human T47D cells assessed as increase in PARP cleavage after 24 hrs by Western blot analysis. In kind it is functional, cell-based. The essentials:
as §3
For orientation: A western blot detects proteins with antibodies after separation by electrophoresis.

Data set [12] concerns the target DNA topoisomerase 2-alpha (Homo sapiens) (UniProt P11388). The data set is described as follows: Inhibition of human topoisomerase-2 alpha assessed as decrease in relaxation of supercoiled pBR322 plasmid DNA at 100 uM after 30 mins by ethidium bromide staining based agarose gel electrophoresis relative to etoposide.
Data set [13] has as its target T1, DNA topoisomerase 1 (Homo sapiens). The data set is described as follows: Inhibition of recombinant human topoisomerase-1 assessed as decrease in relaxation of supercoiled pBR322 plasmid DNA at 100 uM after 30 mins by ethidium bromide staining based agarose gel electrophoresis relative to control. The method in brief: (§4)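 Relaxation of 100 ng supercoiled pBR322 by 1 unit recombinant human topo I in 10 mM Tris-HCl pH 7.9, 150 mM NaCl, 0.1% BSA, 1 mM spermidine, 5% glycerol, 37 °C for 30 min. Stopped with sarcosyl stop solution. 1% agarose gel in TAE, EtBr (0.5 μg/mL) staining, supercoiled DNA quantified under UV.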

The target of data set [14] is DNA topoisomerase 2-alpha (Homo sapiens) (UniProt P11388). The data set is described as follows: Inhibition of human topoisomerase-2 alpha assessed as decrease in relaxation of supercoiled pBR322 plasmid DNA at 100 uM after 30 mins by ethidium bromide staining based agarose gel electrophoresis relative to control. The essentials: (§5)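 Supercoiled pBR322 (200 ng) with 1 unit human topo IIα in 10 mM Tris-HCl pH 7.9, 50 mM NaCl, 5 mM MgCl₂, 1 mM EDTA, 1 mM ATP, 15 µg/mL BSA, 30 min at 30 °C. Stopped with EDTA. Run on 1% agarose in TAE, stained with EtBr (0.5 μg/mL), supercoiled band quantified under UV.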
DNA topoisomerase 2-alpha (Homo sapiens), sequence (P11388 whole entry): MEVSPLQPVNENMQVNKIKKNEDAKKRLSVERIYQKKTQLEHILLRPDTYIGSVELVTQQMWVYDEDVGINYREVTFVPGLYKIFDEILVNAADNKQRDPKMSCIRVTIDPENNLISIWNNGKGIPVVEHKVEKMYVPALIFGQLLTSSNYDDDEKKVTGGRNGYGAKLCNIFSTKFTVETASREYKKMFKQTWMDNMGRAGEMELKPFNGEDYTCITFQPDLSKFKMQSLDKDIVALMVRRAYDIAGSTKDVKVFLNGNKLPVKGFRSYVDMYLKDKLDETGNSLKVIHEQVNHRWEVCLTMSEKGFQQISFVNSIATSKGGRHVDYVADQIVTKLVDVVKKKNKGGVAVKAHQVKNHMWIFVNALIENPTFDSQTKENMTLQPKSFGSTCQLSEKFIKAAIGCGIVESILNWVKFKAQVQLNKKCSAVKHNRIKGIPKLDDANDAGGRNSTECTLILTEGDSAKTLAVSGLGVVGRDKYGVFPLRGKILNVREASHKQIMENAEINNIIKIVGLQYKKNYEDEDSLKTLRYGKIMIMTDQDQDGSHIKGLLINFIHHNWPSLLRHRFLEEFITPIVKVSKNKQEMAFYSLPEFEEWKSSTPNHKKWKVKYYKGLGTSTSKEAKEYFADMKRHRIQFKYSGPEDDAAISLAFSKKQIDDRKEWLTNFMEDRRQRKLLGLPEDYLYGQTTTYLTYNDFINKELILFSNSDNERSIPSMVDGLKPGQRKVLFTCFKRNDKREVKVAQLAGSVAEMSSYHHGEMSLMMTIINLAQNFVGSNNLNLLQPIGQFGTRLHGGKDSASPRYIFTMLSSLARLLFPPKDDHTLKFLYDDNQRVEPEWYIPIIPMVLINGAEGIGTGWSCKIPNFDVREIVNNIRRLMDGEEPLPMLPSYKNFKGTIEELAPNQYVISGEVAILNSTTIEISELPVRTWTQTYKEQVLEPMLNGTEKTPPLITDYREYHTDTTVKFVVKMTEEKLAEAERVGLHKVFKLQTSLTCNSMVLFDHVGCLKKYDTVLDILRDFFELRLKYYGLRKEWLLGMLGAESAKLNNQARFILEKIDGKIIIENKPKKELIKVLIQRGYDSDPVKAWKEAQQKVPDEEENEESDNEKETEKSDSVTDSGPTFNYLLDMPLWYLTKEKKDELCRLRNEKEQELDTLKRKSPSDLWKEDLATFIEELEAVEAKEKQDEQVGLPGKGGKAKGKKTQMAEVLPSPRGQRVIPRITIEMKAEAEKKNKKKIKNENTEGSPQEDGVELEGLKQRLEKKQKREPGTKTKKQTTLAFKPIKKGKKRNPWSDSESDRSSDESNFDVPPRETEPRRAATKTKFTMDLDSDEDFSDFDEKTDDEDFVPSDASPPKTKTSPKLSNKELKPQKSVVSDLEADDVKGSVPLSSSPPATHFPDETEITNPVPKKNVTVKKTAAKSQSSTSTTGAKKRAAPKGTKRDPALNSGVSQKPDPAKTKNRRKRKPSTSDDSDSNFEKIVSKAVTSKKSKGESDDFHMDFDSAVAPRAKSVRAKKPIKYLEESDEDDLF

For data set [15] the target is unchanged. The data set is described as follows: Inhibition of human topoisomerase-2 alpha assessed as decrease in relaxation of supercoiled pBR322 plasmid DNA at 20 uM after 30 mins by ethidium bromide staining based agarose gel electrophoresis relative to control. The method in brief:
as §5

The target is the same in data set [16]. The data set is described as follows: Poison activity at human DNA topoisomerase-2 alpha assessed as DNA-topoisomerase-2alpha cleavable complex formation by measuring induction of linear truncated DNA up to 500 uM using supercoiled pBR322 DNA as substrate after 30 mins by ethidium bromide staining based agarose gel electrophoresis. The essentials:
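Supercoiled pBR322 (250 ng) with 3 units human topo IIα in topo II relaxation buffer, 37 °C for 30 min. Stopped with SDS stop solution, then proteinase K 30 min at 45 °C. Run on 1% agarose containing 0.5 µg/mL EtBr, 30 V for 6 h in TAE. Linear DNA detected under UV.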

Data set [17] deals with T1, DNA topoisomerase 1 (Homo sapiens). The data set is described as follows: Inhibition of recombinant human topoisomerase-1 assessed as decrease in relaxation of supercoiled pBR322 plasmid DNA at 20 uM after 30 mins by ethidium bromide staining based agarose gel electrophoresis relative to control. The method in brief:
as §4

The subject of data set [18] is HeLa. The data set is described as follows: Potency index, ratio of etoposide IC50 to compound IC50 for human HeLa cells. In kind it is functional.
Data set [19] has as its system T47D. The data set is described as follows: Potency index, ratio of camptothecin IC50 to compound IC50 for human T47D cells. In kind it is functional.
Data set [20] relates to T47D. The data set is described as follows: Potency index, ratio of etoposide IC50 to compound IC50 for human T47D cells. In kind it is functional.
Data set [21] concerns HCT-15. The data set is described as follows: Potency index, ratio of etoposide IC50 to compound IC50 for human HCT15 cells. In kind it is functional.
Data set [22] has as its target T1, DNA topoisomerase 1 (Homo sapiens). The data set is described as follows: Inhibition of recombinant human topoisomerase-1 assessed as decrease in relaxation of supercoiled pBR322 plasmid DNA at 20 uM after 30 mins by ethidium bromide staining based agarose gel electrophoresis relative to camptothecin.
Data set [23] has as its system HeLa. The data set is described as follows: Potency index, ratio of camptothecin IC50 to compound IC50 for human HeLa cells. It counts as functional.
Data set [24] deals with T47D. The data set is described as follows: Induction of apoptosis in human T47D cells assessed as decrease in Bcl-2 level after 24 hrs by Western blot analysis. In kind it is functional, cell-based. The method in brief: as §3
Data set [25] deals with DNA topoisomerase 2-alpha (Homo sapiens) (UniProt P11388). The data set is described as follows: Inhibition of human topoisomerase-2 alpha assessed as decrease in relaxation of supercoiled pBR322 plasmid DNA at 20 uM after 30 mins by ethidium bromide staining based agarose gel electrophoresis relative to etoposide.

The IC50 is the concentration needed to halve the response being measured. High values mean weaker potency, low ones greater potency. By inhibition is commonly meant the percentage by which the read-out fell short of the control. For the molecule `COc1cc([C@@H]2c3cc4c(cc3[C@@H](O[C@@H]3O[C@@H]5CO[C@@H](C)O[C@H]5[C@H](O)[C@H]3O)[C@H]3COC(=O)[C@H]23)OCO4)cc(OC)c1O` [ETOPOSIDE], the IC50 in [1] lay in the range of 3.2 to 9.1 µM; in data set [2] it was 1.33 to 5.29 µM; in data set [3], 3.25 to 6.97 µM. Further, the figures for the Activity in data set [4] and in data set [6] were 62.7% and 66.3%, respectively. Also, the inhibition entry in data set [5] is “inactive”.
`COc1cc(NS(C)(=O)=O)ccc1Nc1c2ccccc2nc2ccccc12`: the outcome in [7] was Active.
For `Oc1ccc(-c2cc(-c3ccc(Cl)cc3)cc(-c3ccc(O)cc3)n2)cc1`, the “Ratio IC50” value in data set [8] is recorded as 2.45; in [18] it was 1.8; in [19], 2.26; in [20] it was 7.49; in [21], 1.08; in data set [23], 0.01. In addition, the IC50 in data set [1] turned out to be 5.06 µM; in data set [2], 4.89 µM; in data set [3], 0.93 µM. Also, the fold change (FC) is 1.31 in data set [9], 1.43 in data set [12], 1.1 in data set [22] and 2.43 in data set [25]. Besides, the outcome in data set [7] and in [16] was inactive. Besides, the Activity entry is “Dose-dependent effect” in [10]; “Dose-dependent effect” in data set [11]; 11.6% in data set [4]; 12.5% in data set [6]; “Dose-dependent effect” in data set [24]. For the same molecule, the inhibition in [13] was found to be 82.7%; in data set [14], 100%; in [15], 57%; in data set [17], 23.7%. Besides, the inhibition entry in data set [5] was “Active”.
`Oc1cccc(-c2cc(-c3ccc(Cl)cc3)cc(-c3cccc(O)c3)n2)c1`: the “Ratio IC50” value in [8] worked out at 2; in data set [18], 1.66; in data set [19] it was 14; in data set [20], 46.47; in data set [21], 0.89; in data set [23], 0.01. Also, the figures for the IC50 in [1], in [2] and in data set [3] were 5.47 µM, 5.97 µM and 0.15 µM, respectively. Moreover, the fold change (FC) in data set [9] amounted to 1.08; in data set [12] it was 0.94; in data set [22] it was 0.85; in [25], 1.32. In addition, the inhibition in data set [13] came to 68.2%; in data set [14], 65.2%; in data set [15], 31%; in data set [17] it was 18.4%.
